Laboratory results taken from ChEMBL document CHEMBL1156084, “Synthesis and structure-activity relationships of pyrazolodiazepine derivatives as human P2X7 receptor antagonists” (Bioorg Med Chem Lett, 2009).

Assays:
Type in all cases: functional, cell-based
[1] = biological target: T1, P2X purinoceptor 7 (Homo sapiens) (UniProt Q99572); experiment: Antagonist activity at human P2X7 receptor expressed in HEK293 cells assessed as inhibition of BzATP-induced fluorescent ethidium accumulation; conditions: concentration not given here
T1 sequence (whole entry): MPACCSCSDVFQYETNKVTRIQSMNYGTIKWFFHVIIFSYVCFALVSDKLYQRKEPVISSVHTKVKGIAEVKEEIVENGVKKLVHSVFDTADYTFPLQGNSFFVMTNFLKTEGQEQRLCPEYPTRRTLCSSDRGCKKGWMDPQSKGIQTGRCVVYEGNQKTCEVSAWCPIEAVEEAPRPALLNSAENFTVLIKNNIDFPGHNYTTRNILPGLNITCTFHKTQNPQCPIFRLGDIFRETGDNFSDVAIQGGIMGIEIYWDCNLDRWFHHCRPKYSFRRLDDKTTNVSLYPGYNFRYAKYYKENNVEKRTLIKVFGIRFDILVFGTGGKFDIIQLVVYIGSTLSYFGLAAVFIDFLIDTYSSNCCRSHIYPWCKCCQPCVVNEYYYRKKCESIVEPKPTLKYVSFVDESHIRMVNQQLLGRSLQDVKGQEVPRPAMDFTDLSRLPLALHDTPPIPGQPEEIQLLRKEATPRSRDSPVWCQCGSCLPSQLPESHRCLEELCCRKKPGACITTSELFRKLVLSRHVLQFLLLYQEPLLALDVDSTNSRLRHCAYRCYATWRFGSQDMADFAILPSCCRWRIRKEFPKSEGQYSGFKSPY
In short: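 Adherent HEK293 cells stably transfected with human P2X7 cDNA, resuspended at 2.5×10^6 cells/mL in HEPES buffer (mM: ethidium bromide 0.1, EDTA 1, glucose 5, HEPES 20, KCl 140; pH 7.4). Cells added to compound wells, then BzATP, and incubated 120 min at 37 °C. Ethidium uptake read by fluorescence (ex 530/20, em 590/20). IC50 is the mean from dose–response curves of at least three experiments.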

P2X purinoceptor 7 = biological target: T2, P2X purinoceptor 7 (Homo sapiens, UniProt Q99572); experiment: Antagonist activity at human P2X7 receptor expressed in HEK293 cells assessed as inhibition of BzATP-induced fluorescent ethidium accumulation […]
T2 sequence (Q99572 whole entry): T1 sequence (whole entry)
In short: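 Human P2X7-expressing HEK293 cells at 2.5×10^6 cells/mL in pH 7.4 HEPES/KCl/EDTA/glucose buffer containing 0.1 mM ethidium bromide. Compound tested at 10 μM, then BzATP added, and cells held 120 min at 37 °C. Ethidium accumulation measured by fluorescence (ex 530/20, em 590/20) and expressed as % inhibition, mean ± SD of three repeats.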

[2] = biological target: T1, P2X purinoceptor 7 (Homo sapiens); experiment: Antagonist activity at P2X7 receptor in IFN-gamma/LPS-differentiated human THP1 cells assessed as inhibition of BzATP-induced IL1-beta release at 10 uM treated 30 mins prior to BzATP addition by ELISA; conditions: THP-1
In short: (§1)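 THP-1 cells differentiated and primed 3 h with 25 ng/mL LPS plus 10 ng/ml IFNγ. Compound added 30 min before stimulation with 1 mM BzATP for 30 min. Supernatants cleared by centrifugation (1000 rpm, 5 min), and mature human IL-1β quantified by ELISA.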

[3] = biological target: T1, P2X purinoceptor 7 (Homo sapiens); experiment: Antagonist activity at P2X7 receptor in IFN-gamma/LPS-differentiated human THP1 cells assessed as inhibition of BzATP-induced IL1-beta release treated 30 mins prior to BzATP addition by ELISA; conditions: THP-1; in short: as §1

inhibition [1] [%] | IC50 (P2X purinoceptor 7) [nM] | inhibition [2] [%] | Activity [3] | Compound
87 | 520 | 38 | – | Cc1ccc(CN2C[C@H](COC(=O)c3cn(C)c4ccccc34)NC(=O)c3nn(CCc4ccccc4)cc32)cc1
69 | 1180 | 48 | – | Cc1ccc(CN2C[C@H](COC(=O)c3cccc4cnccc34)NC(=O)c3nn(CCc4ccccc4)cc32)cc1
42 | – | – | – | Cc1cccc(CN2C[C@H](COC(=O)c3cccc4cnccc34)NC(=O)c3nn(CCc4ccccc4)cc32)c1
84 | 740 | 51 | – | Cc1cc(CN2C[C@H](COC(=O)c3cccc4cnccc34)NC(=O)c3nn(CCc4ccccc4)cc32)ccc1O
68 | 1450 | 42 | – | O=C1N[C@@H](COC(=O)c2cccc3cnccc23)CN(Cc2ccccc2)c2cn(CCc3ccccc3)nc21
33 | – | – | – | Cn1cc(CN2C[C@H](COC(=O)c3cccc4cnccc34)NC(=O)c3nn(CCc4ccccc4)cc32)c2ccccc21
38 | – | – | – | O=C1N[C@@H](COC(=O)c2cccc3cnccc23)CN(Cc2ccc(Br)cc2)c2cn(CCc3ccccc3)nc21
88 | 850 | 50 | – | Cn1cc(C(=O)OC[C@H]2CN(Cc3ccc(Br)cc3)c3cn(CCc4ccccc4)nc3C(=O)N2)c2ccccc21
75 | 1280 | 65 | – | O=C1N[C@@H](COC(=O)c2cccc3cnccc23)CN(Cc2ccc(F)cc2)c2cn(CCc3ccccc3)nc21
44 | – | – | – | O=C1N[C@@H](COC(=O)c2cccc3ccccc23)CN(Cc2ccccc2)c2cn(CCc3ccccc3)nc21

The remaining lines, values behind:

Compound | inhibition [1] [%] | IC50 (P2X purinoceptor 7) [nM] | inhibition [2] [%] | Activity [3]
Cc1cc(O)ccc1CN1C[C@@H](COC(=O)c2cn(C)c3ccccc23)NC(=O)c2nn(CCc3ccccc3)cc21 | 30 | – | – | –
CN([C@@H](Cc1ccc(OS(=O)(=O)c2cccc3cnccc23)cc1)C(=O)N1CCN(c2ccccc2)CC1)S(=O)(=O)c1cccc2cnccc12 | – | 110 | 103 | –
O=C1N[C@@H](COC(=O)c2cccc3ccccc23)CNc2cn(CCc3ccccc3)nc21 | 46 | – | – | –
Cn1cc(C(=O)OC[C@H]2CNc3cn(CCc4ccccc4)nc3C(=O)N2)c2ccccc21 | 43 | – | – | –
Cn1cc(C(=O)OC[C@H]2CN(Cc3ccc(F)cc3)c3cn(CCc4ccccc4)nc3C(=O)N2)c2ccccc21 | 39 | – | – | –
Cn1cc(CN2CCC(CCn3cc4c(n3)C(=O)N[C@@H](Cc3ccccc3)CN4C(=O)C3CC3)CC2)c2ccccc21 | 39 | – | – | –
O=C1N[C@@H](Cc2ccccc2)CN(C(=O)C2CC2)c2cn(CCC3CCNCC3)nc21 | 13 | – | – | –
O=C1N[C@@H](COC(=O)c2cccc3cnccc23)CNc2cn(CCc3ccccc3)nc21 | 71 | 790 | 44 | –
Cn1cc(C(=O)OC[C@H]2CN(Cc3ccc([N+](=O)[O-])cc3)c3cn(CCc4ccccc4)nc3C(=O)N2)c2ccccc21 | 65 | 1420 | 41 | –
Cc1cc(O)ccc1CN1C[C@H](COC(=O)c2cn(C)c3ccccc23)NC(=O)c2nn(CCc3ccccc3)cc21 | 88 | 180 | 37 | –
Cn1cc(C(=O)OC[C@H]2CN(Cc3cccc(F)c3)c3cn(CCc4ccccc4)nc3C(=O)N2)c2ccccc21 | 45 | – | – | –
Cn1cc(C(=O)OC[C@H]2CN(Cc3ccc(Cl)cc3)c3cn(CCc4ccccc4)nc3C(=O)N2)c2ccccc21 | 94 | 250 | 55 | –
O=C1N[C@@H](Cc2ccccc2)CN(C(=O)C2CC2)c2cn(CCC3CCN(Cc4cccc5ncccc45)CC3)nc21 | 24 | – | – | –
Cn1cc(C(=O)OCC2CN(Cc3cccc4ccccc34)c3cn(CCc4ccccc4)nc3C(=O)N2)c2ccccc21 (single isomer, unassigned) | 48 | – | – | –
Cc1cccc(CN2C[C@H](COC(=O)c3cn(C)c4ccccc34)NC(=O)c3nn(CCc4ccccc4)cc32)c1 | 46 | – | – | –
O=C1N[C@@H](Cc2ccccc2)CN(C(=O)C2CC2)c2cn(CCC3CCN(Cc4cccc5cnccc45)CC3)nc21 | 27 | – | – | –
CC(C)(C)OC(=O)N1CCC(CCn2cc3c(n2)C(=O)N[C@@H](Cc2ccccc2)CN3C(=O)C2CC2)CC1 | 61 | 13000 | – | –
Cn1cc(CN2C[C@H](COC(=O)c3cn(C)c4ccccc34)NC(=O)c3nn(CCc4ccccc4)cc32)c2ccccc21 | 68 | 1070 | 65 | –
O=C(OC[C@H]1CNc2cn(CCc3ccccc3)nc2C(=O)N1)c1ccccc1 | 33 | – | – | –
CC(C)(C)OC(=O)N1CCC(CCn2cc3c(n2)C(=O)N[C@H](Cc2ccccc2)CN3C(=O)C2CC2)CC1 | 70 | 4310 | – | –
COc1ccc(CN2C[C@H](COC(=O)c3cn(C)c4ccccc34)NC(=O)c3nn(CCc4ccccc4)cc32)cc1 | 29 | – | – | –
Cn1cc(C(=O)OC[C@H]2CN(Cc3ccccc3)c3cn(CCc4ccccc4)nc3C(=O)N2)c2ccccc21 | 94 | 310 | 105 | Dose-dependent effect
